The record followed here is publication PMC4701204 (Chemistry & biology, 2015).

“Also recorded” adds a separate entry of the source.

Data set [1] relates to BRCA deficient and proficient cell lines. Nature of the data set: Clonogenic survival assay. The format is cell-based. The essentials: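 Clonogenic survival of BRCA-deficient and BRCA-proficient cell lines treated with test compound or olaparib. Mean ± s.e.m. of 3 independent experiments.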
The next data set concerns the target RAD52-ssDNA complexes (Homo sapiens, UniProt P43351). Nature of the data set: Dissociation of pre-formed RAD52-ssDNA complexes. The format is binding. The note with it: 30 μM, FP measured 2 min after addition. The essentials:
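RAD52–ssDNA complexes pre-formed and equilibrated for 30 min before 30 μM test compound was added. FP read 2 min later against a DNA-only control, with mean ± s.d. of 3 independent experiments. Dissociation was also tested by EMSA on non-denaturing gels.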

Data set [2] relates to HCC1937 cells (BRCA1 deficient). Nature of the data set: Cell viability. The format is cell-based. Conditions: 5 μM 6-OH-dopa. Summed up:
(§1)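 Each BRCA-deficient line tested alongside its BRCA-proficient counterpart after single-concentration test compound (olaparib or siRNA in some panels). Relative viability reported as mean ± s.e.m. of triplicates, with two-tailed Student's t-test.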

A further data set has as its system NHEJ in U20S cells. The data set can be described thus: NHEJ GFP reporter assay. The format is cell-based. Conditions: 5 μM. The essentials:
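NHEJ GFP reporter in U2OS cells, run with or without 5 μM test compound. Mean ± s.e.m. of two separate experiments, each in triplicate.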
Background: In a reporter assay the amount or activity of a reporter protein is the signal.

The subject of data set [3] is MDA-MB-436 cells (BRCA1 deficient and BRCA1 complemented). The data set can be described thus: Cell viability. The format is cell-based. The note with it: for Viability of BRCA1 deficient MDA-MB-436 cells: 3 day time course, 20 μM 6-OH-dopa. Summed up: as §1
The next data set has as its system MDA-MB-436 cells. Nature of the data set: γH2AX foci. The format is cell-based. Conditions: more pronounced in BRCA deficient cells.
The target of a further data set is RAD52 (Homo sapiens, UniProt P43351). Nature of the data set: EMSA with excess ssDNA substrate. The format is binding. The note with it: 25 μM. The essentials: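 RAD52 binding to an excess of Cy3-labelled ssDNA substrate in the presence of 25 μM test compound. Complexes resolved by EMSA on a non-denaturing gel.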
Data set [4] has as its system MDA-MB-436 cells complemented with BRCA1. Nature of the data set: eGFP-RAD52 foci formation after ionizing radiation. The format is cell-based. Conditions: MDA-MB-436 BRCA1 complemented. The essentials: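 BRCA1-complemented MDA-MB-436 cells expressing eGFP-RAD52 were given test compound, then ionizing radiation, with or without IR as control. Nuclei stained with DAPI. Cells with ≥5 eGFP-RAD52 foci counted as percent of total. Mean ± s.e.m. of 3 independent experiments.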

The subject of data set [5] is BCR-ABL transformed murine hematopoietic 32Dcl3 cells expressing eGFP-RAD52. Nature of the data set: eGFP-RAD52 foci formation after cisplatin. The format is cell-based. Conditions: cisplatin treated 32Dcl3 BCR-ABL cells. Summed up: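 Cells expressing eGFP-RAD52 pre-incubated with DMSO or test compound at several concentrations, then treated with cisplatin. Fraction of cells with eGFP-RAD52 foci scored by fluorescence microscopy. Values are mean ± s.e.m. of triplicates; two-tailed Student's t-test.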

The target of data set [6] is T1, RAD52 1-209 undecamer ring (Homo sapiens, UniProt P43351).
T1 sequence (P43351 1-209): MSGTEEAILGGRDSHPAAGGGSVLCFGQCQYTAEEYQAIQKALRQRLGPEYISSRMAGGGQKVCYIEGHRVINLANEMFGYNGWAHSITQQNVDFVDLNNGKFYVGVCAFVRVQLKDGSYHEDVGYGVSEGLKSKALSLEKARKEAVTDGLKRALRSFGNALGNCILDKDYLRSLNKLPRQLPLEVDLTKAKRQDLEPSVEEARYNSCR
The data set can be described thus: Light scattering of RAD52 1-209. The format is biochemical. The essentials:
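RAD52 1-209 (purified by a published method) incubated with or without test compound in 1 M or 0.15 M NaCl. Species sizes measured by light scattering. Buffer-only and compound-only controls included.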

Another data set concerns ssDNA. Nature of the data set: Interaction of small molecule with ssDNA. The note with it: Supplementary Fig. 1. The format is binding.
The target of the next data set is RAD51 (Homo sapiens, UniProt Q06609). The data set can be described thus: Fluorescence polarization. The format is binding. Conditions: in vitro, FP, 280 nM RAD51, 1 mM ATP. The essentials: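 Human RAD51 (280 nM) with 1 mM ATP, 10 nM FAM-labelled ssDNA and varied test compound in pH 7.5 Tris buffer (25 mM NaCl, 0.5 mM MgCl2, 1 mM DTT, 0.01% NP-40, 0.1 mg/mL BSA). Incubated 30 min at room temp, then fluorescence polarization read. Inhibition of ssDNA binding taken from FP.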
Chain of RAD51 (Q06609 whole entry, species assumed): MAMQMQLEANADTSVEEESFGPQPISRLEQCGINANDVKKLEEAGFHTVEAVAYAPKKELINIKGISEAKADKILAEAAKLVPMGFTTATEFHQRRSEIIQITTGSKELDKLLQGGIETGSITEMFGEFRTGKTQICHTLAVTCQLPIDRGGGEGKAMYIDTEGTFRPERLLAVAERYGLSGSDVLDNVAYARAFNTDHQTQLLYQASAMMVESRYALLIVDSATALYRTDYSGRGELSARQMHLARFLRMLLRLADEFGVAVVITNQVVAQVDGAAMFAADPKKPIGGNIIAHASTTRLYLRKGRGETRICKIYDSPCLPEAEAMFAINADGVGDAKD
(Polarisation of emitted light reports the rotation of a fluorescent probe.)

The next data set has as its system AML patient cells. The data set can be described thus: Clonogenic survival. The format is cell-based. Summed up:
(§2)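 Colony-forming survival of BRCA-deficient and BRCA-proficient leukemia patient cells after test compound or olaparib. Each data point pools cells from 3 different patients. Mean ± s.e.m. of 3 independent experiments.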

The test system of data set [7] is VC8 cells (BRCA2 defective). The data set can be described thus: Cell viability / proliferation. Conditions: 75 μM 6-OH-dopa. The format is cell-based, Chinese hamster. Summed up: as §1
The test system of another data set is HR in U20S cells. The data set can be described thus: HR GFP reporter assay. The format is cell-based.
The next data set concerns the target RecA (Escherichia coli, UniProt P0A7G6). Nature of the data set: Effect on RecA in vitro. The format is biochemical. Conditions: Supplementary Fig. 1.
The next data set has as its system HEK293T cells. Nature of the data set: eGFP-RAD52 foci formation after ionizing radiation. The format is cell-based. Summed up: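 HEK293T cells expressing eGFP-RAD52 treated with test compound at several concentrations and exposed to ionizing radiation. DAPI-counterstained nuclei imaged, and the percent of cells with ≥ 5 eGFP-RAD52 foci scored. Values are average ± s.e.m. of 3 independent experiments; two-tailed Student's t-test.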

For data set [8], the system named is CAPAN-1 cells (BRCA2 defective). The data set can be described thus: Cell viability / proliferation. The note with it: 10 μM 6-OH-dopa, 20 μM olaparib. The format is cell-based. Summed up: as §1
Data set [9] addresses RAD52 1-209 (ssDNA binding domain) (Homo sapiens, UniProt P43351). Nature of the data set: Fluorescence polarization.
For data set [10], the system named is BRCA deficient cells (VC8, HCC1937). The data set can be described thus: Annexin V staining. The format is cell-based. The note with it: BRCA deficient vs proficient cells.
In data set [11] the target is T1, RAD52 1-209 undecamer ring. The data set can be described thus: Native gel electrophoresis of RAD52 1-209 composition. The format is biochemical.
In the next data set the test system is SSA in U20S cells. The data set can be described thus: SSA GFP reporter assay. The format is cell-based. Conditions: 5 μM. The essentials: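 U20S cells carrying an SSA reporter exposed to test compounds at 5 μM. RAD52 siRNA versus scrambled siRNA serves as pathway control, with knockdown checked by western blot. Values are mean ± s.e.m. of triplicates, some from 3 separate experiments; two-tailed Student's t-test.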

The subject of data set [12] is BRCA1 deficient CML patient cells. Nature of the data set: Clonogenic survival. The format is cell-based. The essentials:
as §2

For another data set, the target named is T2, RAD52 WT (Homo sapiens, UniProt P43351).
T2 sequence (P43351 1-418): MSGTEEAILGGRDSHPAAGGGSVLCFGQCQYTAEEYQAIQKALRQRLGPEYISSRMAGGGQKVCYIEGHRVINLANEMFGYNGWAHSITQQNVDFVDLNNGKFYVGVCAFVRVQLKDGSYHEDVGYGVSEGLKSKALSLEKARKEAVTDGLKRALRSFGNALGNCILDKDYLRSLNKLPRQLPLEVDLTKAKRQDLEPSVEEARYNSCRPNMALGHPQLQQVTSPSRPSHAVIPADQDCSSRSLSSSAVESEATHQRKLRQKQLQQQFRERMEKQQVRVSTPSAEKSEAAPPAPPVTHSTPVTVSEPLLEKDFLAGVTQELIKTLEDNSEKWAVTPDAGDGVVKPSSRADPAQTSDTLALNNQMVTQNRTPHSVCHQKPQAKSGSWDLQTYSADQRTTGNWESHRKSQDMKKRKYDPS
Nature of the data set: Fluorescence polarization. The format is binding. The note with it: for Inhibition of RAD52 ssDNA binding: in vitro, Supplementary Fig. 1.

The data set “native gel or EMSA” concerns the molecule itself. The data set can be described thus: native gel or EMSA. On the technique in general: A gel shift assay detects complexes by their altered migration in electrophoresis.
Data set [13] concerns the molecule itself. The data set can be described thus: light scattering.
Data set [14] deals with the molecule itself. Nature of the data set: light scattering. This is another data set of the same source.

Chain of RecA (P0A7G6 whole entry, species assumed): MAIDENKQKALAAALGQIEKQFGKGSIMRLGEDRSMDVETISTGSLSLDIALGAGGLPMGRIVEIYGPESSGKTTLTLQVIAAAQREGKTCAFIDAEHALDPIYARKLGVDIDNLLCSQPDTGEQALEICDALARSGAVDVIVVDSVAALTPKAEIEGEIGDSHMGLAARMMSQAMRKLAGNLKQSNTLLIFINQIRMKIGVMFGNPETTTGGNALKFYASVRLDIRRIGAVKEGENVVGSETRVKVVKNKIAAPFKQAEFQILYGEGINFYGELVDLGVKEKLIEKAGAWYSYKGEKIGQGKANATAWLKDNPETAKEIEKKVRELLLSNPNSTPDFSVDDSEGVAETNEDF

In general, IC50 refers to the point on the concentration scale where inhibition reaches its midpoint. Higher therefore signals lower potency. As for `NC(Cc1cc(O)c(O)cc1O)C(=O)O` (racemic) [6-OH-dopa, 6-hydroxy-DL-dopa], in data set [1], the “Clonogenic survival of BRCA deficient cell lines” value is reported as “inhibited the survival”. For the same molecule, the “Clonogenic survival of BRCA proficient cells” value in data set [1] (at the given doses) is “little or no effect”. Besides, the “Dissociation of pre-formed RAD52-ssDNA complexes” value at RAD52-ssDNA complexes was “fully dissociated RAD52-ssDNA complexes”. Moreover, the “Viability of HCC1937 cells” value in [2] is reported as “selectively reduced the viability”. Also, in the data set with NHEJ in U20S cells, the “Effect on NHEJ” value is listed as “only slightly inhibited NHEJ”. Moreover, the “Viability of BRCA1 deficient MDA-MB-436 cells” value in [3] is reported as “nearly identical reduction in viability”. For the same molecule, the “Viability of BRCA1 deficient MDA-MB-436 cells when RAD52 expression was suppressed” value in [3] (RAD52 siRNA) is “lost its ability to significantly reduce the viability”. Moreover, the “DNA damage indicated by γH2AX foci” value with MDA-MB-436 cells is given as “substantial increase in DNA damage”. In addition, the “Inhibition of RAD52 in the presence of ~100-fold excess of ssDNA substrate” value on RAD52 is “continued to inhibit RAD52”. For the same molecule, the eGFP-RAD52 foci result in data set [4] is given as “inhibited eGFP-RAD52 foci”; with HEK293T cells it was “decreased the number of eGFP-RAD52 foci in a dose dependent manner”. In data set [5], the eGFP-RAD52 foci formation entry was “suppressed eGFP-RAD52 foci formation in a dose dependent manner”. Besides, the “Size of RAD52 1-209 species produced” value in data set [6] (high salt (1 M NaCl)) and in data set [6] (low salt (0.15 M NaCl)) was 48.3 kDa each time. In addition, the “Undecamers (270 kDa) converted into dimers (48.3 kDa)” value in data set [6] (low salt (0.15 M NaCl)) stood at 100%. For the same molecule, in the data set on ssDNA, the “Interaction with ssDNA” value is listed as “does not interact with ssDNA”. The “Effect on RAD51” value at RAD51 is recorded as “little or no effect; also recorded: no effect”. In addition, the “Colony formation by AML patient cells expressing normal levels of BRCA1/2” value with AML patient cells is listed as “little effects”. The “Proliferation of VC8 cells” value in data set [7] was “selectively halted the proliferation”. Also, in the data set with HR in U20S cells (RAD52 siRNA), the “Effect on HR when RAD52 was suppressed” value is recorded as “had no effect on HR”. The “Effect on HR” value with HR in U20S cells (U20S cells, 5 μM) is reported as “little or no reduction in HR”. Moreover, the “Effect on RecA” value on RecA is “very little effect”. In addition, the “Proliferation of CAPAN-1 cells” value in [8] is listed as “selectively halted the proliferation”. The IC50 was determined as 1600 nM in data set [9] and 1100 nM against RAD52 WT. Also, in data set [10], the “Apoptosis indicated by annexin V staining” value is reported as “specifically increased apoptosis”. In addition, the “Effect on RAD52 1-209 composition” value in [11] is “dissociates RAD52 complexes”. Also, the “Effect on SSA” value with SSA in U20S cells was “consistently inhibited SSA”. Besides, the “Survival of BRCA1 deficient CML patient cells” value in [12] is “significant reduction in the survival”. Besides, the “Percent lower IC50 for RAD52 WT compared to RAD52 1-209” value at RAD52 WT was 31%.
Regarding `NC(Cc1ccccc1O)C(=O)O` (racemic) [DL-o-tyrosine, reference compound], in [11], the “Effect on RAD52 1-209 composition” value was “had no effect on RAD52 1-209 composition”. In addition, on RAD52 WT, the “Inhibition of RAD52 ssDNA binding” value is “failed to inhibit RAD52”.
As for `N[C@H](C(=O)O)[C@H](O)c1ccc(O)c(O)c1` [L-DOPS, reference compound], in the data set on SSA in U20S cells, the “Effect on SSA” value is given as “failed to inhibit SSA”. Also, the “Inhibition of RAD52 ssDNA binding” value on RAD52 WT was “failed to inhibit”.
On to `O=C(c1cc(Cc2n[nH]c(=O)c3ccccc23)ccc1F)N1CCN(C(=O)C2CC2)CC1` [olaparib, reference compound], for which the “Viability of BRCA1 deficient MDA-MB-436 cells” value in data set [3] was “selectively reduced the viability”. For the same molecule, the “Colony formation by AML patient cells expressing normal levels of BRCA1/2” value in the data set with AML patient cells is reported as “little effects”.

B1: RAD52 WT (wild-type, full-length RAD52, Histidine-tagged) (natural protein, human, UniProt P43351 1-418, looked up)
chain: T2 sequence (P43351 1-418)
As a reminder, the stoichiometry N is a count of units in the complex or per binding partner. Regarding B1, the “stoichiometry N” value in “native gel or EMSA” was 14.

B2: RAD52 1-209 (RAD52 ssDNA binding domain, residues 1-209) (domain or fragment, human, UniProt P43351 1-209, looked up)
chain: T1 sequence (P43351 1-209)
Regarding B2, the “stoichiometry N” value worked out at 11 in “light scattering [13]” and 2 in the data set “light scattering [14]”.
